Drawing on ChEMBL document CHEMBL1124031, “6-[18F]fluorometaraminol: a radiotracer for in vivo mapping of adrenergic nerves of the heart” (J Med Chem, 1988), this text covers Dose and Change for one molecule.

For series [1], the species on record is Rattus norvegicus. As to the kind of experiment: Concentration of compound in spleen of rats, pretreated with desmethylimipramine, assessed using [18F]- as radiotracer;Dose/g. The settings on record: in vivo. In kind it is ADME, organism-based. The essentials:
(§1)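 Female Sprague–Dawley rats (230–290 g) got DMI·HCl 10 mg/kg ip, or an equal volume of saline ip for controls, 30 min before iv [18F] tracer (5 µCi). Killed 1.5 h after tracer. Duplicate tissue samples were weighed and gamma counted. Values are decay-corrected % dose/g normalized to 250 g body weight, mean ± SEM, four rats per group.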

Series [2] is filed under the species Rattus norvegicus. As to the kind of experiment: Concentration of compound in right ventricle of rats, pretreated with desmethylimipramine, assessed using [18F]- as radiotracer;Dose/g. The note with it: in vivo. Type of series: ADME, organism-based, Heart right ventricle. The essentials:
as §1

Series [3] is filed under the species Rattus norvegicus. As to the kind of experiment: Concentration of compound in right atrium of rats, pretreated with desmethylimipramine, assessed using [18F]- as radiotracer;Dose/g. Type of series: ADME, organism-based, Cardiac atrium. The settings on record: in vivo. The essentials: as §1
Series [4] is filed under the species Rattus norvegicus. As to the kind of experiment: Desmethylimipramine blockade of compound with [3H]NE as radiotracer, and percentage change was measured in rat right atrium. Type of series: functional, Cardiac atrium. In outline:
(§2)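 Comparison study with [3H]NE (levo-[7-3H], 15–20 Ci/mmol) as tracer in female Sprague–Dawley rats (230–290 g). Rats were pretreated with DMI·HCl 10 mg/kg ip, or an equal volume of saline ip, 30 min before iv tracer. Value is the percent change in tissue tracer concentration versus saline controls; five rats per group.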

The species entered for series [5] is Rattus norvegicus. As to the kind of experiment: Desmethylimipramine blockade of compound with [3H]NE as radiotracer, and percentage change was measured in rat right ventricle. Type of series: functional, Heart right ventricle. The essentials: as §2
For series [6], the species on record is Rattus norvegicus. Briefly: Concentration of compound in left atrium of rats, pretreated with desmethylimipramine, assessed using [18F]- as radiotracer;Dose/g. In kind it is ADME, organism-based, Cardiac atrium. The note with it: in vivo. The essentials:
as §1

The species entered for series [7] is Rattus norvegicus. As to the kind of experiment: Desmethylimipramine blockade of compound with [3H]NE as radiotracer, and percentage change was measured in rat left atrium. Type of series: functional, Cardiac atrium. The essentials:
as §2

The species entered for series [8] is Rattus norvegicus. As to the kind of experiment: Concentration of compound in blood of rats, pretreated with desmethylimipramine, assessed using [18F]- as radiotracer;Dose/g. In kind it is ADME, organism-based. The settings on record: in vivo. The essentials: as §1
Series [9] is filed under the species Rattus norvegicus. As to the kind of experiment: Desmethylimipramine blockade of compound with [3H]-NE as radiotracer, and percentage change was measured in rat left ventricle. In kind it is functional, Heart left ventricle. The essentials: as §2
For series [10], the species on record is Rattus norvegicus. As to the kind of experiment: Desmethylimipramine blockade of compound with [3H]NE as radiotracer, and percentage change was measured in rat spleen. Type of series: functional. In outline: as §2
For series [11], the species on record is Rattus norvegicus. Briefly: Desmethylimipramine blockade of compound with [3H]NE as radiotracer, and percentage change was measured in rat blood. Type of series: functional. The essentials:
as §2

Series [12] is filed under the species Rattus norvegicus. Briefly: Concentration of compound in left ventricle of rats, pretreated with desmethylimipramine, assessed using [18F]- as radiotracer;Dose/g. The note with it: in vivo. In kind it is ADME, organism-based, Heart left ventricle. The essentials:
as §1

The species named for series [13] is Rattus norvegicus. Briefly: Concentration of compound in liver of rats, pretreated with desmethylimipramine, assessed using [18F]- as radiotracer;Dose/g. Type of series: ADME, organism-based. The note with it: in vivo. In outline:
as §1

As for `CC(N)C(O)c1cc(O)ccc1F` (stereo not drawn), the Dose in the series filed under Rattus norvegicus [1] is 0.2%; in the series filed under Rattus norvegicus [2], 0.2%; in the series listed under Rattus norvegicus [3], 0.24%; in the series listed under Rattus norvegicus [6], 0.24%; in the series filed under Rattus norvegicus [8] it was 0.12%; in the series filed under Rattus norvegicus [12] it was 0.15%. The Dose in the series listed under Rattus norvegicus [13] worked out at 0.77%. Besides, the Change is recorded as -95% in the series listed under Rattus norvegicus [4]; -96% in the series filed under Rattus norvegicus [5]; -95% in the series listed under Rattus norvegicus [7]; -97% in the series listed under Rattus norvegicus [9]; -86% in the series filed under Rattus norvegicus [10]; 55% in the series filed under Rattus norvegicus [11].
